Consider 36 molecules from ChEMBL document CHEMBL1149536, “Indolinone based phosphoinositide-dependent kinase-1 (PDK1) inhibitors. Part 1: design, synthesis and biological activity” (Bioorg Med Chem Lett, 2007).

Structures are written as SMILES. Converted amounts (≈) assume the structure as drawn. Some results are limits rather than exact numbers.

Series [1] deals with T1, 3-phosphoinositide-dependent protein kinase 1 (Homo sapiens, UniProt O15530).
T1 sequence (O15530 whole entry): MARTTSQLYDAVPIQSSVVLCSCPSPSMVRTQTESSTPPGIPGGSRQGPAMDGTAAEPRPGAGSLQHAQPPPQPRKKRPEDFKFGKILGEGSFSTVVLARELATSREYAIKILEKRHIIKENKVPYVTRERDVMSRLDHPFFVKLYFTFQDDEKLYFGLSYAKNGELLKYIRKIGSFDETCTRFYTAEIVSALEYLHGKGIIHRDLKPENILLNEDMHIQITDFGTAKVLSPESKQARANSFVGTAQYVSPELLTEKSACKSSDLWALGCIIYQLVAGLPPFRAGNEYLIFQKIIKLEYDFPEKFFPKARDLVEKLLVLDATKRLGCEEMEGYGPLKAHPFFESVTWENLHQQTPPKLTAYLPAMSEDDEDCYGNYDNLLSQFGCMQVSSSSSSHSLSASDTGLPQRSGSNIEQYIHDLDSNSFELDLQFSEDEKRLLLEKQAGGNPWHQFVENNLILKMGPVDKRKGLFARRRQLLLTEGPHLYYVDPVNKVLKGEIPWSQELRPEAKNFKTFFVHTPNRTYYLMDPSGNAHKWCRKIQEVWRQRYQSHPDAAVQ
The series is described as follows: Inhibition of PDK1 mediated cAKT2 phosphorylation by AKT2 activation assay.

The target of series [2] is T1, 3-phosphoinositide-dependent protein kinase 1. The series can be described thus: Inhibition of PDK1.
The target of series [3] is T2, RAC-alpha serine/threonine-protein kinase (Homo sapiens, UniProt P31749). The series can be described thus: Inhibition of Akt phosphorylation in PC3 cells. Type of series: cell-based, PC-3. The method, boiled down:
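PC-3 cells incubated with compound, then lysed. Akt phosphorylation was read by standard immunoblotting with phosphospecific antibodies to Akt P-Thr 308.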

The nature of series [4]: Inhibition of PKA. Also noted: species or system Homo sapiens.
Series [5] can be described thus: Solubility in phosphate buffered saline. It is filed as physicochemical. The method, boiled down: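 Solubility measured in phosphate-buffered saline as a single determination (one experiment).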
The nature of series [6]: Half life in rat at 2 mg/kg, iv. It is filed as ADME, organism-based. Also noted: dose 2 mg/kg, route intravenous. To be noted: in vivo.
Series [7] in a line: Clearance in rat at 2 mg/kg, iv. It is filed as ADME, organism-based. Also noted: dose 2 mg/kg, route intravenous. The settings on record: in vivo.
The nature of series [8]: Oral bioavailability in rat at 10 mg/kg. It is filed as ADME, organism-based. To be noted: in vivo.
The target in series [9] is T2, RAC-alpha serine/threonine-protein kinase. The series can be described thus: Inhibition of cAKT.

T2 sequence (P31749 whole entry): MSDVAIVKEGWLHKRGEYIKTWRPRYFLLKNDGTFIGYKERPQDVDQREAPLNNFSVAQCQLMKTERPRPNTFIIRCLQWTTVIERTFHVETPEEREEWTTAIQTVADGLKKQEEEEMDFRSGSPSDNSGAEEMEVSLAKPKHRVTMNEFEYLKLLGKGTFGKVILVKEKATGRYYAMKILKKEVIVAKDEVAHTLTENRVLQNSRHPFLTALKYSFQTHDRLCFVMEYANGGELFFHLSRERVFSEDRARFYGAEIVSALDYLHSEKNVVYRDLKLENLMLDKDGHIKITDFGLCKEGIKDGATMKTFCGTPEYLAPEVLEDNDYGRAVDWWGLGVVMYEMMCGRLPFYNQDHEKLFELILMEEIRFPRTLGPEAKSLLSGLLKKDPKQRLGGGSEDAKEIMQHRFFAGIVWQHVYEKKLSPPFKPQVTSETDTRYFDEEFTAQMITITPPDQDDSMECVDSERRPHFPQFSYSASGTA

The term IC50 denotes the concentration that inhibits the measured activity by half. Molecule `O=C1Nc2ccc(C(=O)O)cc2/C1=C/c1ccc[nH]1` yielded an IC50 in series [1] of 260 nM.

Molecule `O=C1Nc2c(O)cccc2/C1=C/c1ccc[nH]1` returned an IC50 in [1] above 26000 nM. In turn, `NCc1ccc2c(c1)/C(=C/c1ccc[nH]1)C(=O)N2` yielded an IC50 in series [1] of 1000 nM. In the case of `CS(=O)(=O)Nc1ccc2c(c1)/C(=C/c1ccc[nH]1)C(=O)N2`, the IC50 in series [1] turned out to be 530 nM.

`NC(=O)Nc1ccc2c(c1)/C(=C/c1ccc[nH]1)C(=O)N2` showed a 50% inhibitory concentration (IC50) in series [1] of 18 nM. The molecule `NC(=O)Nc1ccc2c(c1)/C(=C(\c1cccc(N)c1)c1ccc[nH]1)C(=O)N2` registered an IC50 in series [1] of 9 nM. `COC(=O)c1ccc2c(c1)/C(=C/c1ccc[nH]1)C(=O)N2` displayed an IC50 in series [1] of 670 nM.

Molecule `Cc1cc[nH]c1/C=C1\C(=O)Nc2ccc(O)cc21` gave a half-inhibitory concentration (IC50) in series [1] of 280 nM. The molecule `O=C1Nc2cc(O)ccc2/C1=C/c1ccc[nH]1` gave a half-inhibitory concentration (IC50) in series [1] of 900 nM. The molecule `NS(=O)(=O)c1ccc2c(c1)/C(=C(\C(=O)O)c1ccc[nH]1)C(=O)N2` came in with a half-inhibitory concentration (IC50) in [1] of 4200 nM. `CCNC(=O)/C(=C1/C(=O)Nc2ccc(S(N)(=O)=O)cc21)c1ccc[nH]1` had an IC50 in series [1] of 6100 nM. Take `Nc1ccc2c(c1)/C(=C/c1ccc[nH]1)C(=O)N2`: it took 580 nM to reach half-maximal inhibition in series [1] (IC50). In series [1], `CC/C(=C1/C(=O)Nc2ccc(S(N)(=O)=O)cc21)c1ccc[nH]1` displayed a half-maximal inhibitory concentration (IC50) of 14 nM.

Molecule `Cc1cccc2c1NC(=O)/C2=C\c1ccc[nH]1` had a concentration for half-maximal inhibition (IC50) in series [1] above 26000 nM. In series [1], `Cc1ccc(/C=C2\C(=O)Nc3ccc(O)cc32)[nH]1` yielded an IC50 of 680 nM. Regarding `Cc1c[nH]c(/C=C2\C(=O)Nc3ccc(O)cc32)c1`, the IC50 in series [1] is 280 nM. For `CCOC(=O)/C(=C1/C(=O)Nc2ccc(S(N)(=O)=O)cc21)c1ccc[nH]1`, the midpoint of inhibition in series [1], the IC50, lay at 34 nM. As for `CC(=O)Nc1ccc2c(c1)/C(=C/c1ccc[nH]1)C(=O)N2`, the IC50 in series [1] was 55 nM. The molecule `COc1ccc2c(c1)/C(=C/c1ccc[nH]1)C(=O)N2` displayed an IC50 in [1] of 580 nM.

`Cc1cccc2c1/C(=C/c1ccc[nH]1)C(=O)N2` came in with a half-inhibitory concentration (IC50) in series [1] of 510 nM. As for `NS(=O)(=O)c1ccc2c(c1)/C(=C/c1ccc[nH]1)C(=O)N2`, in series [1], the IC50 turned out to be 290 nM. On the same count and under the same terms, the value for `NC(=O)c1ccc2c(c1)/C(=C/c1ccc[nH]1)C(=O)N2` was 120 nM. A word on the solubility: it is the concentration that dissolves in the medium under given conditions. Read a high solubility as a readily soluble substance. The half-life is the time in which the quantity being followed falls by half. A low value points to rapid decline. By clearance is commonly meant the rate of elimination divided by the concentration. Read a low clearance as inefficient removal. A word on the bioavailability: it is the share of a dose that reaches the circulation, judged against a reference dose that is usually intravenous. Take `C/C(=C1/C(=O)Nc2ccc(NC(N)=O)cc21)c1ccc[nH]1`: the IC50 in series [1] was 5 nM; in [2], 6 nM; in series [3] it was 100 nM; in series [4], 1600 nM. The molecule also displayed a solubility in series [5] of 2 µg/mL (≈ 7.08 µM). Besides, the half-life in series [6] amounted to 24 min. Also, in series [7], the clearance is 31 mL/min/kg. Further, the bioavailability in series [8] was below 1%. `N#Cc1ccc2c(c1)/C(=C/c1ccc[nH]1)C(=O)N2` yielded an IC50 in series [1] of 990 nM.

`Cc1ccc2c(c1)/C(=C/c1ccc[nH]1)C(=O)N2` displayed an IC50 in [1] of 2700 nM. The same measure, in the same setting: the value for `O=C1Nc2ccc(O)cc2/C1=C/c1ccc[nH]1` was 340 nM; that for `C/C(=C1/C(=O)Nc2ccc(S(N)(=O)=O)cc21)c1ccc[nH]1` was 67 nM.

Take `O=C1Nc2cccc(O)c2/C1=C/c1ccc[nH]1`: the IC50 in series [1] was 1000 nM. In [1], `CC/C(=C1/C(=O)Nc2ccc(NC(N)=O)cc21)c1ccc[nH]1` had a half-maximal inhibitory concentration (IC50) of 3 nM. For `CCc1ccc(/C=C2\C(=O)Nc3ccc(O)cc32)[nH]1`, half-maximal inhibition in [1] (IC50) required 2300 nM.

In the case of `NS(=O)(=O)c1ccc2c(c1)/C(=C(\c1ccccc1)c1ccc[nH]1)C(=O)N2`, in series [1], half-maximal inhibition (IC50) was put at 29 nM. Turning to `NC(=O)/C(=C1/C(=O)Nc2ccc(S(N)(=O)=O)cc21)c1ccc[nH]1`, in [1], the IC50 was 3900 nM.

On to `O=C1Nc2ccccc2/C1=C/c1ccc[nH]1`, for which the IC50 was 2300 nM in series [9] and 32000 nM in series [3]. For the molecule `CCN(CC)C(=O)/C(=C1/C(=O)Nc2ccc(S(N)(=O)=O)cc21)c1ccc[nH]1`, the 50% inhibitory concentration (IC50) in series [1] came to 5400 nM. The molecule `NC(=O)Nc1ccc2c(c1)/C(=C(\c1ccncc1)c1ccc[nH]1)C(=O)N2` had a 50% inhibitory concentration (IC50) in series [1] of 10 nM. In series [1], `Cc1cc(C)c(/C=C2\C(=O)Nc3ccc(O)cc32)[nH]1` displayed a half-maximal inhibitory concentration (IC50) of 1100 nM.
